From ChEMBL document CHEMBL3797098, “An in Vitro and in Vivo Investigation of Bivalent Ligands That Display Preferential Binding and Functional Activity for Different Melanocortin Receptor Homodimers” (J Med Chem, 2016)
Each block holds one molecule with its values, some of them ahead of it. Activity calls are given as the source filed them. No cut-off for these calls is given here. Square brackets hold non-standard residues; d marks the D form. Peptide text beside a SMILES is read from it.

Tests used:
[1] = target: Melanocortin receptor 3 (Mus musculus) (UniProt P33033); assay: Agonist activity at mouse MC3R expressed in HEK293 cells assessed as cAMP accumulation at 100 uM incubated for 2 hrs by alphascreen assay; type: functional, cell-based
Method in brief: (§1)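 cAMP response at 100 μM in stably transfected HEK293 cells (mouse MC3R-Flag, MC4R or MC5R), expressed as % of maximal NDP-MSH signal. AlphaScreen readout after 2 h room-temperature stimulation in IBMX-containing HBSS buffer, pH 7.4. Duplicate points, at least three independent experiments.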

[2] = target: Melanocortin receptor 5 (Mus musculus) (UniProt P41149); assay: Agonist activity at mouse MC5R expressed in HEK293 cells assessed as cAMP accumulation at 100 uM incubated for 2 hrs by alphascreen assay; type: functional, cell-based; method in brief: as §1
[3] = target: Melanocortin receptor 3 (Mus musculus) (UniProt P33033); assay: Displacement of 125I-NDP-MSH from mouse MC3R expressed in HEK293 cells at 100 uM incubated for 1 hr by gamma counting analysis; type: cell-based
Method in brief: (§2)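 Mouse MC3R-Flag transiently transfected into HEK293 cells using FuGene6 two days before assay. Cells exposed 1 h at 37°C to 125I-NDP-MSH (100,000 cpm/well) plus competitor at 10^-12 to 10^-4 M in DMEM/0.1% BSA, then washed, lysed and gamma counted. Nonspecific binding defined with 10^-6 M NDP-MSH. Duplicates, ≥2 independent experiments.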

[4] = target: Melanocyte-stimulating hormone receptor (Mus musculus) (UniProt Q01727); assay: Displacement of 125I-NDP-MSH from mouse MC1R expressed in HEK293 cells incubated for 1 hr by gamma counting analysis relative to Ac-His-DPhe-Arg-Trp-NH2; type: cell-based
Method in brief: (§3)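 Whole HEK293 cells stably expressing mouse MC1R or MC4R, grown to 90-100% confluency, incubated 1 h at 37°C in DMEM/0.1% BSA with 125I-NDP-MSH (100,000 cpm/well) and unlabeled ligand at 10^-12 to 10^-4 M. After one wash, cells lysed with NaOH/Triton X-100 and gamma counted. Nonspecific binding defined with 10^-6 M NDP-MSH.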

[5] = target: Melanocortin receptor 3 (Mus musculus) (UniProt P33033); assay: Displacement of 125I-NDP-MSH from mouse MC3R expressed in HEK293 cells incubated for 1 hr by gamma counting analysis relative to Ac-His-DPhe-Arg-Trp-NH2; type: cell-based; method in brief: as §2
[6] = target: Melanocyte-stimulating hormone receptor (Mus musculus) (UniProt Q01727); assay: Agonist activity at mouse MC1R expressed in HEK293 cells assessed as cAMP accumulation incubated for 2 hrs by alphascreen assay relative to Ac-His-DPhe-Arg-Trp-NH2; type: functional, cell-based
Method in brief: (§4)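 HEK293 cells stably expressing mouse MC1R, MC3R (Flag-tagged), MC4R or MC5R, 10,000 cells/well, stimulated with ligand at 10^-13 to 10^-4 M for 2 h at room temperature in HBSS stimulation buffer with 0.5 mM IBMX, 0.1% BSA, pH 7.4. cAMP read by AlphaScreen competition after a further 2 h with donor beads.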

[7] = target: Melanocortin receptor 4 (Mus musculus) (UniProt P56450); assay: Agonist activity at mouse MC4R expressed in HEK293 cells assessed as cAMP accumulation incubated for 2 hrs by alphascreen assay relative to Ac-His-DPhe-Arg-Trp-NH2; type: functional, cell-based; method in brief: as §4
[8] = target: Melanocortin receptor 4 (Mus musculus) (UniProt P56450); assay: Agonist activity at mouse MC4R expressed in HEK293 cells assessed as cAMP accumulation at 100 uM incubated for 2 hrs by alphascreen assay; type: functional, cell-based; method in brief: as §1
Mus musculus [9] = assay: Reduction in food intake in icv dosed male 129/Sv x C57BL/6J mouse measured at 2 to 72 hrs post dose; type: functional, organism-based
Method in brief: (§5)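 Crossover design in mice aged 8 weeks with lateral-ventricle cannulas (placement validated by PYY3-36), chow ad libitum, 12-h light/dark. Single ICV injection of 1.0, 2.5 or 5.0 nmol in 3 µL saline, or saline alone, 2 h before lights out. Food intake and body weight weighed at 0, 2, 4, 6, 8, 24, 48, 72 h. One-way ANOVA with Bonferroni test versus saline.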

Mus musculus [10] = assay: Reduction in food intake in male 129/Sv x C57BL/6J mouse at 2.5 to 5 nmol, icv measured at 2 to 5 hrs post dose; type: functional, organism-based
Mus musculus [11] = assay: Reduction in food intake in male 129/Sv x C57BL/6J mouse at 2.5 to 5 nmol, icv measured at 24 to 72 hrs post dose; type: functional, organism-based; method in brief: as §5
Mus musculus [12] = assay: Reduction in food intake in female 129/Sv x C57BL/6J mouse at 2.5 to 5 nmol, icv measured at 2 to 8 hrs post dose; type: functional, organism-based; method in brief: as §5
Mus musculus [13] = assay: Reduction in food intake in female 129/Sv x C57BL/6J mouse at 2.5 to 5 nmol, icv measured at 24 hrs post dose; type: functional, organism-based; method in brief: as §5
Mus musculus [14] = assay: Reduction in food intake in female 129/Sv x C57BL/6J mouse at 2.5 to 5 nmol, icv measured at 48 to 72 hrs post dose; type: functional, organism-based; method in brief: as §5
Mus musculus [15] = assay: Effect on body weight in male 129/Sv x C57BL/6J mouse at 2.5 to 5 nmol, icv measured at 2 to 72 hrs post dose; type: ADME, organism-based; conditions: in vivo, icv_or_intrathecal; method in brief: as §5
Mus musculus [16] = assay: Toxicity in male 129/Sv x C57BL/6J mouse assessed as drug tolerability at 2.5 and 5 nmol, icv measured at 2 to 72 hrs post dose; type: organism-based; conditions: in vivo
Mus musculus [17] = assay: Effect on body weight in female 129/Sv x C57BL/6J mouse at 2.5 to 5 nmol, icv measured at 2 to 72 hrs post dose; type: ADME, organism-based; conditions: in vivo, icv_or_intrathecal; method in brief: as §5
[18] = target: Melanocortin receptor 5 (Mus musculus) (UniProt P41149); assay: Agonist activity at mouse MC5R expressed in HEK293 cells assessed as cAMP accumulation incubated for 2 hrs by alphascreen assay relative to Ac-His-DPhe-Arg-Trp-NH2; type: functional, cell-based; method in brief: as §4
[19] = target: Melanocortin receptor 4 (Mus musculus) (UniProt P56450); assay: Displacement of 125I-NDP-MSH from mouse MC4R expressed in HEK293 cells incubated for 1 hr by gamma counting analysis relative to Ac-His-DPhe-Arg-Trp-NH2; type: cell-based; method in brief: as §3

Chain of Melanocortin receptor 5 (Mus musculus) (P41149 whole entry): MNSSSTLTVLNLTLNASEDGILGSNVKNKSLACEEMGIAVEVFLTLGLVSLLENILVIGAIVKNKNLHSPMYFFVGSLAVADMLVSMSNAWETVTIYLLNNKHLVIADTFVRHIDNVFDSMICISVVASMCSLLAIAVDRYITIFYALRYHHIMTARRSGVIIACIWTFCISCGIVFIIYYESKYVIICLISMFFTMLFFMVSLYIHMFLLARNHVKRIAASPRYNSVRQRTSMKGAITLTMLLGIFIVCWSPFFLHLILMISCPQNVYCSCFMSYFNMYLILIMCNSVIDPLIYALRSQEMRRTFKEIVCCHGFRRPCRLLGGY
Chain of Melanocortin receptor 4 (Mus musculus) (P56450 whole entry): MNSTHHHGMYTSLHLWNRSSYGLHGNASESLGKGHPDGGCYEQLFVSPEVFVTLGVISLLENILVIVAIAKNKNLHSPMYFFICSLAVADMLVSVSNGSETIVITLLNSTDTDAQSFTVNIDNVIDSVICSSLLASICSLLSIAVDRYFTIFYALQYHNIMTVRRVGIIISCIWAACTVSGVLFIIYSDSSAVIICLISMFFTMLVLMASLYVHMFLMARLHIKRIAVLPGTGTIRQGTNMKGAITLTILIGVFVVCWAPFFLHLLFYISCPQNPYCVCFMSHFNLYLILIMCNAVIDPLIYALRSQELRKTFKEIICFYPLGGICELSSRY
Chain of Melanocortin receptor 3 (Mus musculus) (P33033 whole entry): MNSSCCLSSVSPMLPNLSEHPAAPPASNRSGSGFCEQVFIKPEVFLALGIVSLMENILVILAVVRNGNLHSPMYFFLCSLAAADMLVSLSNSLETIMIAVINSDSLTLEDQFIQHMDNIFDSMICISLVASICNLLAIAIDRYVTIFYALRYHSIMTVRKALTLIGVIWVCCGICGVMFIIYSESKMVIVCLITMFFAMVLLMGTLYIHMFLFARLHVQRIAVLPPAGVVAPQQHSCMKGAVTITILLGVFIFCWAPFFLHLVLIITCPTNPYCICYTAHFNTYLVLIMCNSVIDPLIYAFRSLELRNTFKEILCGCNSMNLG
Chain of Melanocyte-stimulating hormone receptor (Mus musculus) (Q01727 whole entry, looked up): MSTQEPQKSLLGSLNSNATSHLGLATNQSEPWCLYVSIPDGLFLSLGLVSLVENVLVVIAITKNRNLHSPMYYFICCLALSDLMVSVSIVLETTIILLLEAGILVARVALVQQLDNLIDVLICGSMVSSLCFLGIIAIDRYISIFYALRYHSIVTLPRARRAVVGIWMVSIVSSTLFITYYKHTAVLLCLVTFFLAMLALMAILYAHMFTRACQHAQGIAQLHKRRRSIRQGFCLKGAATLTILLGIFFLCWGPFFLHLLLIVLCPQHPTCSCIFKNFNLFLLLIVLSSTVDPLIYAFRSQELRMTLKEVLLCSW

SMILES: CC(=O)N[C@@H](Cc1c[nH]cn1)C(=O)N[C@H](Cc1ccc2ccccc2c1)C(=O)N[C@@H](CCCN=C(N)N)C(=O)N[C@@H](Cc1c[nH]c2ccccc12)C(N)=O
Activity [1]: 45%
Activity [2]: 75%

SMILES: CC(=O)N[C@@H](Cc1cnc[nH]1)C(=O)N[C@H](Cc1ccccc1)C(=O)N[C@@H](CCCNC(=N)N)C(=O)N[C@@H](Cc1c[nH]c2ccccc12)C(N)=O
inhibition [3]: 60%

SMILES: CC(=O)N[C@H](Cc1cnc[nH]1)C(=O)N[C@H](Cc1ccccc1)C(=O)N[C@@H](CCCNC(=N)N)C(=O)N[C@H](Cc1c[nH]c2ccccc12)C(=O)N1CCC[C@@H]1C(=O)NCC(=O)N1CCC[C@@H]1C(=O)NCC(=O)N1CCC[C@@H]1C(=O)NCC(=O)N1CCC[C@@H]1C(=O)NCC(=O)N1CCC[C@@H]1C(=O)NCC(=O)N1CCC[C@H]1C(=O)NCC(N)=O
inhibition [3]: 85%
Ratio EC50 [6]: 2
Ratio EC50 [7]: 0.2

SMILES: CC(=O)N[C@@H](Cc1cnc[nH]1)C(=O)N[C@H](Cc1ccccc1)C(=O)N[C@@H](CCCNC(=N)N)C(=O)N[C@@H](Cc1c[nH]c2ccccc12)C(=O)NCCCOCCOCCOCCCNC(=O)COCC(=O)N[C@@H](Cc1cnc[nH]1)C(=O)N[C@H](Cc1ccccc1)C(=O)N[C@@H](CCCNC(=N)N)C(=O)N[C@@H](Cc1c[nH]c2ccccc12)C(N)=O
Activity (Mus musculus [9]): Dose-dependent effect
Activity (Mus musculus [10]): Active
Activity (Mus musculus [11]): inactive
Activity (Mus musculus [12]): inactive
Activity (Mus musculus [13]): Active
Activity (Mus musculus [14]): inactive
Activity (Mus musculus [15]): Non-toxic
Activity (Mus musculus [16]): Non-toxic
Activity (Mus musculus [17]): Non-toxic

SMILES: CC(=O)N[C@H](Cc1cnc[nH]1)C(=O)N[C@H](Cc1ccccc1)C(=O)N[C@@H](CCCNC(=N)N)C(=O)N[C@H](Cc1c[nH]c2ccccc12)C(=O)N1CCC[C@@H]1C(=O)NCC(=O)N1CCC[C@@H]1C(=O)NCC(=O)N1CCC[C@@H]1C(=O)NCC(=O)N1CCC[C@@H]1C(=O)NCC(=O)N1CCC[C@@H]1C(=O)NCC(=O)N1CCC[C@H]1C(=O)NCC(=O)N[C@@H](Cc1cnc[nH]1)C(=O)N[C@H](Cc1ccccc1)C(=O)N[C@@H](CCCNC(=N)N)C(=O)N[C@@H](Cc1c[nH]c2ccccc12)C(N)=O
Ratio EC50 [6]: 3

SMILES: N=C(N)NCCC[C@H](NC(=O)[C@@H](Cc1ccccc1)NC(=O)[C@H](Cc1cnc[nH]1)NC(=O)CNC(=O)[C@@H]1CCCN1C(=O)CNC(=O)[C@@H]1CCCN1C(=O)CNC(=O)[C@@H]1CCCN1C(=O)CNC(=O)[C@@H]1CCCN1C(=O)CNC(=O)[C@@H]1CCCN1C(=O)CNC(=O)[C@@H]1CCCN1)C(=O)N[C@@H](Cc1c[nH]c2ccccc12)C(N)=O (H-PGPGPGPGPGPGH[dF]RW-NH2)
Ratio EC50 [6]: 0.9
Ratio EC50 [18]: 2

SMILES: N=C(N)NCCC[C@H](NC(=O)[C@@H](Cc1ccc2ccccc2c1)NC(=O)[C@H](Cc1cnc[nH]1)NC(=O)COCC(=O)NCCCOCCOCCOCCCN)C(=O)N[C@@H](Cc1c[nH]c2ccccc12)C(N)=O
Ratio IC50 [4]: 1
Ratio IC50 [5]: 1
Activity [8]: 40%

SMILES: CC(=O)N[C@@H](Cc1cnc[nH]1)C(=O)N[C@H](Cc1ccc2ccccc2c1)C(=O)N[C@@H](CCCNC(=N)N)C(=O)N[C@@H](Cc1c[nH]c2ccccc12)C(=O)NCCCOCCOCCOCCCNC(=O)COCC(=O)N[C@@H](Cc1cnc[nH]1)C(=O)N[C@H](Cc1ccc2ccccc2c1)C(=O)N[C@@H](CCCNC(=N)N)C(=O)N[C@@H](Cc1c[nH]c2ccccc12)C(N)=O
Ratio IC50 [5]: 4
Ratio IC50 [19]: 2
Activity [1]: 80%
Activity [8]: 85%

Now from value to molecule:

Ratio IC50 [4]: 2
Ratio IC50 [5]: 6
SMILES: CC(=O)N[C@@H](Cc1cnc[nH]1)C(=O)N[C@H](Cc1ccccc1)C(=O)N[C@@H](CCCNC(=N)N)C(=O)N[C@@H](Cc1c[nH]c2ccccc12)C(=O)NCCCOCCOCCOCCCNC(=O)COCC(N)=O

Ratio IC50 [4]: 2
Activity [1]: 40%
Activity [8]: 20%
SMILES: CC(=O)N[C@@H](Cc1cnc[nH]1)C(=O)N[C@H](Cc1ccc2ccccc2c1)C(=O)N[C@@H](CCCNC(=N)N)C(=O)N[C@@H](Cc1c[nH]c2ccccc12)C(=O)NCCCOCCOCCOCCCNC(=O)COCC(N)=O

inhibition [3]: 78%
Ratio EC50 [6]: 0.6
Ratio EC50 [7]: 0.7
Ratio EC50 [18]: 2
SMILES: N=C(N)NCCC[C@H](NC(=O)[C@@H](Cc1ccccc1)NC(=O)[C@H](Cc1cnc[nH]1)NC(=O)COCC(=O)NCCCOCCOCCOCCCN)C(=O)N[C@@H](Cc1c[nH]c2ccccc12)C(N)=O
